Measured values gathered from unrelated publications.
Lines come from different studies, so protocols differ.
BTK: Tyrosine-protein kinase BTK (BTK, Homo sapiens, UniProt Q06187)
BTK C481S: Tyrosine-protein kinase BTK (BTK, Homo sapiens, UniProt Q06187, C481S)

CN(C)CC#Cc1ccc(OCCCc2sc(N3CCc4cccc(C(=O)Nc5nc6ccccc6s5)c4C3)nc2C(=O)O)c(F)c1 — remaining binding (BTK; cell-free assay, competition with immobilised ligand; 1 µM): 96%
COc1ccc(F)cc1C(=O)NCc1ccc(-c2nn([C@@H](C)C(F)(F)F)c(N)c2C(N)=O)cc1 — koff (BTK C481S; binding, SPR): 0.00013 s⁻¹
CC(C)(C=C(C#N)C(=O)N1CCC[C@H]1Cn1nc(-c2ccc(Oc3ccccc3)cc2F)c2c(N)ncnc21)N1CCOCC1 — KI (inactivation) (BTK; enzyme activity, inhibitor): 14 nM
CNCc1ccccc1-c1csc([C@H](C)Nc2nc(C)nc3cc(OC)c(OC)cc23)c1 — remaining binding (BTK; cell-free assay, competition with immobilised ligand; 1 µM): 89%
O=C1NC(=O)c2cc(Nc3ccc(F)cc3)c(Nc3ccc(F)cc3)cc21 — remaining signal (BTK; cell-free assay; 0.5 µM): 94.3%
CS(=O)(=O)N1CCCC(NC(=O)[C@H](CCC2CCCCC2)NC(=O)c2ccc(CNC(=O)c3cnc4ccccn34)cc2)C1 (stereo partly drawn) — remaining binding (BTK; cell-free assay, competition with immobilised ligand; 0.1 µM): 100%
Cc1cc(NC(=O)c2cccc3cc(-c4cccc5[nH]nc(N)c45)ccc23)ccc1F — activity vs control (BTK; enzyme activity, inhibitor; 0.1 µM): 99%
N#CCCc1ccc2c(c1)-c1[nH]c3ccc([N+](=O)[O-])cc3c1CC(=O)N2 — remaining signal (BTK; cell-free assay; 0.5 µM): 94.6%
NC(=O)[C@H]1CCN(c2ncnc(N)c2F)C[C@@H]1N1CCC[C@@H](Nc2cc(Cl)cc(C(F)(F)F)c2)C1=O — residence time (BTK C481S; binding in cells): 16 min
COc1cc(Cl)c(C(=O)N[C@@H](CN[C@H]2CC[C@@H](N)CC2)Cc2ccc(C#N)cc2)cc1-c1ccc(CN[C@H](C)c2ccc(C)cc2)o1 — remaining activity (BTK; enzyme activity, inhibitor; 1 µM): 114%
Oc1cccc(-c2nc(N3CCOCC3)c3oc4ncccc4c3n2)c1 — remaining activity (BTK; enzyme activity, inhibitor; 10 µM): 82%
Cc1cnc(NC2CCOCC2)nc1-n1cnc(C(=O)NC(CN)c2cc(F)cc(Cl)c2)c1 (stereo not drawn) — remaining activity (Tyrosine-protein kinase BTK (BTK, Homo sapiens, UniProt Q06187, R28H); enzyme activity, inhibitor, radiometric; 1 µM): 99%
O=C1Nc2ccc(Cl)cc2C1=Cc1cc(Cl)c(O)c(Cl)c1 — remaining signal (BTK; cell-free assay; 0.5 µM): 92.1%
CC(C)(O)[C@H]1CC[C@H](Nc2ccc3ncc(-c4cccc(C(F)(F)F)c4)n3n2)CC1 — remaining activity (BTK; enzyme activity, inhibitor; 1 µM): 88%
COc1cc(Nc2cnc(C#N)c(O[C@H](C)CN(C)C)n2)ncc1-c1cnn(C)c1 — remaining activity (BTK; enzyme activity, inhibitor, radiometric; 10 µM): 60%
C[C@@H]1CN(c2cc(-c3n[nH]c4ccc(OC5(C)CC5)cc34)ncn2)C[C@H](C)O1 — remaining binding (BTK; cell-free assay, competition with immobilised ligand; 0.1 µM): 73%
CC(C)(C)c1nc(-c2cccc(NS(=O)(=O)c3c(F)cccc3F)c2F)c(-c2ccnc(N)n2)s1 — remaining activity (BTK; enzyme activity, inhibitor, radiometric; 1 µM): 96%
O=C(NCc1ncc(C(F)(F)F)cc1Cl)c1ccc2c(c1)C1(CCS(=O)(=O)CC1)[C@@H](C1CC1)N2S(=O)(=O)c1ccc(F)cc1 — remaining binding (BTK; cell-free assay, competition with immobilised ligand; 1 µM): 73%
Cc1ccc(NC(=O)c2ccc(C)c(C(F)(F)F)c2)cc1C#Cc1nn(C2CCC(O)CC2)c2ncnc(N)c12 (stereo not drawn) — remaining signal (BTK; cell-free assay; 10 µM): 10%
C=CC(=O)N1CCC[C@@H]1Cn1nc(-c2ccc(Oc3ccccc3)cc2F)c2c(N)ncnc21 — kinact/KI (BTK; enzyme activity, inhibitor): 1.9e+06 M⁻¹ s⁻¹
CC(C)(C)C(=O)c1sc(NC2CCCCC2)nc1N — remaining activity (BTK; enzyme activity, inhibitor; 10 µM): 79%
NS(=O)(=O)c1cc(NC(=O)C2(c3ccccc3Cl)CC2)ccc1Oc1cccc(Cl)c1 — remaining binding (BTK; cell-free assay, competition with immobilised ligand; 1 µM): 88%
Cc1sc(C(=O)NC2COC2)cc1-n1cc(NC(=O)Nc2c(F)cccc2Cl)cn1 — remaining activity (BTK; enzyme activity, inhibitor; 10 µM): 87.6%
FC(F)(F)c1ccc2c(c1)nc(-c1cccnc1)n2C1CC1 — remaining binding (BTK; cell-free assay, competition with immobilised ligand; 1 µM): 93%
O=C(Nc1cnn(-c2csc(C(=O)NC3COC3)c2)c1)Nc1ccccc1Cl — remaining activity (BTK; enzyme activity, inhibitor; 5 µM): 92.6%
CNC(=O)c1ccc(Nc2ncc(C(F)(F)F)c(NCc3nccnc3N(C)S(C)(=O)=O)n2)cc1 — remaining binding (BTK; cell-free assay, competition with immobilised ligand; 0.1 µM): 83%
Nc1ncnc2occ(-c3ccc(NC(=O)Nc4cc(C(F)(F)F)ccc4F)cc3)c12 — remaining signal (BTK; cell-free assay; 20 µM): 26%
